Experimental data reported in ChEMBL document CHEMBL1629526, “4-[1-(Substituted aryl/alkyl carbonyl)-benzoimidazol-2-yl]-benzenesulfonic acids: synthesis, antimicrobial activity, QSAR studies, and antiviral evaluation” (Eur J Med Chem, 2010).
Converted amounts (≈) assume the structure as drawn.

Key:
Influenza A virus [1] = test: Antiviral activity against Influenza A H3N2 virus subtype infected in MDCK cells assessed as inhibition of virus induced cytopathicity after 2 to 4 days by MTS assay; type: functional, organism-based
Coxsackievirus B4 [2] = test: Antiviral activity against coxsackievirus B4 infected in human HeLa cells assessed as inhibition of virus induced cytopathicity after 2 to 4 days by MTS assay; type: functional, organism-based; conditions: Enterovirus B
Vaccinia virus = test: Antiviral activity against Vaccinia virus infected in HEL cells assessed as inhibition of virus induced cytopathicity after 2 to 4 days by MTS assay; type: functional, organism-based; conditions: Orthopoxvirus vaccinia
Candida albicans = test: Antimicrobial activity against Candida albicans after 48 hrs by tube dilution method; type: functional
Influenza B virus [3] = test: Antiviral activity against Influenza B virus infected in MDCK cells assessed as inhibition of virus induced cytopathicity after 2 to 4 days by MTS assay; type: functional, organism-based
HeLa = test: Cytotoxicity against human HeLa cells assessed as cell viability by MTS assay; type: cell-based; conditions: hela
Summary of the method: (§1)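 Uninfected cultures were run in parallel with the antiviral assays. Viability was read by colorimetric formazan MTS assay.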

Sindbis virus = test: Antiviral activity against Sindbis virus infected in african green monkey Vero cells assessed as inhibition of virus induced cytopathicity after 2 to 4 days by MTS assay; type: functional, organism-based
Bacillus subtilis = test: Antimicrobial activity against Bacillus subtilis after 24 hrs by tube dilution method; type: functional
Summary of the method: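 Serial dilutions in double-strength nutrient broth (I.P.) with ciprofloxacin as reference, tube dilution, incubated 37 °C for 24 h. MIC is the lowest concentration that inhibited growth.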

Coxsackievirus B4 [4] = test: Antiviral activity against Coxsackie virus B4 infected in african green monkey Vero cells assessed as inhibition of virus induced cytopathicity after 2 to 4 days by MTS assay; type: functional, organism-based; conditions: Enterovirus B
[5] = Cytotoxicity against human HeLa cells assessed as altered cell morphology; type: cell-based
Summary of the method: (§2)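 Uninfected cell cultures run alongside the antiviral assays, exposed to serial compound dilutions and incubated at 37 °C for 2–4 days. Toxicity was scored microscopically and reported as the minimum cytotoxic concentration (MCC), the lowest concentration causing a detectable change in normal cell morphology.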

[6] = system: Vesicular stomatitis virus; test: Antiviral activity against Vesicular stomatitis virus infected in human HeLa cells assessed as inhibition of virus induced cytopathicity after 2 to 4 days by MTS assay; type: functional, organism-based
MDCK = test: Cytotoxicity against MDCK cells assessed as cell viability by MTS assay; type: cell-based, Canis lupus familiaris; conditions: dog, mdck; summary of the method: as §1
[7] = system: Respiratory syncytial virus; test: Antiviral activity against Respiratory syncytial virus infected in human HeLa cells assessed as inhibition of virus induced cytopathicity by visual scoring of CPE; type: functional, organism-based
Escherichia coli = test: Antimicrobial activity against Escherichia coli after 24 hrs by tube dilution method; type: functional
[8] = system: Vesicular stomatitis virus; test: Antiviral activity against Vesicular stomatitis virus infected in HEL cells assessed as inhibition of virus induced cytopathicity after 2 to 4 days by MTS assay; type: functional, organism-based
Influenza A virus [9] = test: Antiviral activity against Influenza A H3N2 virus subtype infected in MDCK cells assessed as inhibition of virus induced cytopathicity by visual scoring of CPE; type: functional, organism-based
[10] = system: Mammalian orthoreovirus 1; test: Antiviral activity against Reovirus 1 virus infected in african green monkey Vero cells assessed as inhibition of virus induced cytopathicity after 2 to 4 days by MTS assay; type: functional, organism-based; conditions: Mammalian orthoreovirus 1, Vero
Staphylococcus aureus = test: Antimicrobial activity against Staphylococcus aureus after 24 hrs by tube dilution method; type: functional
Human respirovirus 3 = test: Antiviral activity against parainfluenza-3 virus infected in african green monkey Vero cells assessed as inhibition of virus induced cytopathicity after 2 to 4 days by MTS assay; type: functional, organism-based; conditions: Human respirovirus 3, Vero
Human alphaherpesvirus 1 [11] = test: Antiviral activity against Herpes simplex virus 1 KOS infected in HEL cells assessed as inhibition of virus induced cytopathicity after 2 to 4 days by MTS assay; type: functional, organism-based; conditions: Human alphaherpesvirus 1, KOS
Human alphaherpesvirus 2 = test: Antiviral activity against Herpes simplex virus 2 G infected in HEL cells assessed as inhibition of virus induced cytopathicity after 2 to 4 days by MTS assay; type: functional, organism-based; conditions: Human alphaherpesvirus 2, strain G
[12] = Cytotoxicity against cat CRFK cells assessed as cell viability by MTS assay; type: cell-based, Felis catus; conditions: crfk; summary of the method: as §1
Human alphaherpesvirus 1 [13] = test: Antiviral activity against thymidine kinase deficient acyclovir-resistant Herpes simplex virus 1 KOS infected in HEL cells assessed as inhibition of virus induced cytopathicity after 2 to 4 days by MTS assay; type: functional, organism-based; conditions: Human alphaherpesvirus 1, KOS
[14] = Cytotoxicity against african green monkey Vero cells assessed as altered cell morphology; type: cell-based; conditions: chlorocebus sabaeus; summary of the method: as §2
[15] = Cytotoxicity against MDCK cells assessed as altered cell morphology; type: cell-based, Canis lupus familiaris; conditions: dog; summary of the method: as §2
Aspergillus niger = test: Antimicrobial activity against Aspergillus niger after 7 days by tube dilution method; type: functional; conditions: 168 h
Feline coronavirus = test: Antiviral activity against Feline coronavirus infected in cat CRFK cells assessed as inhibition of virus induced cytopathicity after 2 to 4 days by MTS assay; type: functional, organism-based; conditions: Alphacoronavirus 1, CRFK
[16] = system: Vesicular stomatitis virus; test: Antiviral activity against Vesicular stomatitis virus infected in human HeLa cells assessed as inhibition of virus induced cytopathicity by visual scoring of CPE; type: functional, organism-based
Influenza B virus [17] = test: Antiviral activity against Influenza B virus infected in MDCK cells assessed as inhibition of virus induced cytopathicity by visual scoring of CPE; type: functional, organism-based
[18] = Cytotoxicity against human HEL cells assessed as altered cell morphology; type: cell-based; summary of the method: as §2
[19] = system: Respiratory syncytial virus; test: Antiviral activity against Respiratory syncytial virus infected in human HeLa cells assessed as inhibition of virus induced cytopathicity after 2 to 4 days by MTS assay; type: functional, organism-based
Punta Toro virus = test: Antiviral activity against Punta Toro virus infected in african green monkey Vero cells assessed as inhibition of virus induced cytopathicity after 2 to 4 days by MTS assay; type: functional, organism-based
Felid alphaherpesvirus 1 = test: Antiviral activity against Feline herpesvirus 1 infected in cat CRFK cells assessed as inhibition of virus induced cytopathicity after 2 to 4 days by MTS assay; type: functional, organism-based; conditions: Felid alphaherpesvirus 1, CRFK
Coxsackievirus B4 [20] = test: Antiviral activity against coxsackievirus B4 infected in human HeLa cells assessed as inhibition of virus induced cytopathicity by visual scoring of CPE; type: functional, organism-based; conditions: Enterovirus B

| Compound | EC50 (Influenza A virus [1]) | EC50 (Coxsackievirus B4 [2]) | EC50 (Vaccinia virus) | MFC (Candida albicans) | EC50 (Influenza B virus [3]) | CC50 (HeLa) | EC50 (Sindbis virus) | MBC (Bacillus subtilis) | EC50 (Coxsackievirus B4 [4]) | MCC [5] | EC50 [6] | CC50 (MDCK) | EC50 [7] | MBC (Escherichia coli) | EC50 [8] | EC50 (Influenza A virus [9]) | EC50 [10] | MBC (Staphylococcus aureus) | EC50 (Human respirovirus 3) | EC50 (Human alphaherpesvirus 1 [11]) | further results |
| --- | --- | --- | --- | --- | --- | --- | --- | --- | --- | --- | --- | --- | --- | --- | --- | --- | --- | --- | --- | --- | --- |
| O=C(c1ccc(Cl)cc1)n1c(-c2ccc(S(=O)(=O)O)cc2)nc2ccccc21 | > 100 µg/mL | > 100 µg/mL | > 100 µg/mL | > 50 µg/mL | > 100 µg/mL | > 100 µg/mL | > 100 µg/mL | > 50 µg/mL | > 100 µg/mL | > 100 µg/mL | > 100 µg/mL | > 100 µg/mL | > 100 µg/mL | 1.56 µg/mL (≈ 3.78 µM) | > 100 µg/mL | > 100 µg/mL | > 100 µg/mL | 25 µg/mL (≈ 60.6 µM) | > 100 µg/mL | > 100 µg/mL | EC50 (Human alphaherpesvirus 2): > 100 µg/mL; CC50 [12]: > 100 µg/mL; EC50 (Human alphaherpesvirus 1 [13]): > 100 µg/mL; MCC [14]: > 100 µg/mL; MCC [15]: > 100 µg/mL; MFC (Aspergillus niger): > 50 µg/mL; EC50 (Feline coronavirus): > 100 µg/mL; EC50 [16]: > 100 µg/mL; EC50 (Influenza B virus [17]): > 100 µg/mL; MCC [18]: > 100 µg/mL; EC50 [19]: > 100 µg/mL; EC50 (Punta Toro virus): > 100 µg/mL; EC50 (Felid alphaherpesvirus 1): > 100 µg/mL; EC50 (Coxsackievirus B4 [20]): > 100 µg/mL |
| COc1ccc(C(=O)n2c(-c3ccc(S(=O)(=O)O)cc3)nc3ccccc32)cc1 | > 100 µg/mL | > 100 µg/mL | > 100 µg/mL | > 50 µg/mL | > 100 µg/mL | > 100 µg/mL | > 100 µg/mL | > 50 µg/mL | > 100 µg/mL | > 100 µg/mL | > 100 µg/mL | > 100 µg/mL | > 100 µg/mL | 3.12 µg/mL (≈ 7.64 µM) | > 100 µg/mL | > 100 µg/mL | > 100 µg/mL | > 50 µg/mL | > 100 µg/mL | > 100 µg/mL | EC50 (Human alphaherpesvirus 2): > 100 µg/mL; CC50 [12]: > 100 µg/mL; EC50 (Human alphaherpesvirus 1 [13]): > 100 µg/mL; MCC [14]: > 100 µg/mL; MCC [15]: > 100 µg/mL; MFC (Aspergillus niger): > 50 µg/mL; EC50 (Feline coronavirus): > 100 µg/mL; EC50 [16]: > 100 µg/mL; EC50 (Influenza B virus [17]): > 100 µg/mL; MCC [18]: > 100 µg/mL; EC50 [19]: > 100 µg/mL; EC50 (Punta Toro virus): > 100 µg/mL; EC50 (Felid alphaherpesvirus 1): > 100 µg/mL; EC50 (Coxsackievirus B4 [20]): > 100 µg/mL |
| O=C(c1ccc([N+](=O)[O-])cc1)n1c(-c2ccc(S(=O)(=O)O)cc2)nc2ccccc21 | > 100 µg/mL | > 100 µg/mL | > 100 µg/mL | 25 µg/mL (≈ 59 µM) | > 100 µg/mL | > 100 µg/mL | > 100 µg/mL | 50 µg/mL (≈ 118 µM) | > 100 µg/mL | > 100 µg/mL | > 100 µg/mL | > 100 µg/mL | > 100 µg/mL | 1.56 µg/mL (≈ 3.68 µM) | > 100 µg/mL | > 100 µg/mL | > 100 µg/mL | 50 µg/mL (≈ 118 µM) | > 100 µg/mL | > 100 µg/mL | EC50 (Human alphaherpesvirus 2): > 100 µg/mL; CC50 [12]: > 100 µg/mL; EC50 (Human alphaherpesvirus 1 [13]): > 100 µg/mL; MCC [14]: > 100 µg/mL; MCC [15]: > 100 µg/mL; MFC (Aspergillus niger): > 50 µg/mL; EC50 (Feline coronavirus): > 100 µg/mL; EC50 [16]: > 100 µg/mL; EC50 (Influenza B virus [17]): > 100 µg/mL; MCC [18]: > 100 µg/mL; EC50 [19]: > 100 µg/mL; EC50 (Punta Toro virus): > 100 µg/mL; EC50 (Felid alphaherpesvirus 1): > 100 µg/mL; EC50 (Coxsackievirus B4 [20]): > 100 µg/mL |
